CHO parental Ca = counter-screen for OX1R antagonists: effect in parental CHO cells; parental CHO-K1, ATP-induced calcium, Fluo-8 fluorescence; inhibition, % at 5.6 µM; 330,000 compounds, 0.63% hits;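 active means inhibition above that plate's mean sample inhibition plus 3 SD, cut at about 26% in these data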
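Assay system: parental CHO cells; Read-out basis: percent inhibition of ATP-evoked calcium rise, normalized to controls; Benchmarks: ATP and no-ATP DMSO wells; Compound dosing: single nominal dose of 5.6 µM per compound; Signal: Fluo-8 calcium dye fluorescence; Also added: ATP as calcium-mobilizing challenge; Repeats: singlicate.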
TAAR1 ag = human TAAR1 agonism; Q96RJ0; CHO RD-HGA16 TAAR1, Fluo-8 calcium fluorescence; vehicle wells 0%, saturating PEA agonist 100%; activation, % at 3 µM; 360,000 compounds, 0.99% hits; AID 624467;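 active means activation above the mean activation of all test compounds in the run plus 3 SD, cut at about 38% in these data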
Target sequence (Q96RJ0 whole entry, looked up): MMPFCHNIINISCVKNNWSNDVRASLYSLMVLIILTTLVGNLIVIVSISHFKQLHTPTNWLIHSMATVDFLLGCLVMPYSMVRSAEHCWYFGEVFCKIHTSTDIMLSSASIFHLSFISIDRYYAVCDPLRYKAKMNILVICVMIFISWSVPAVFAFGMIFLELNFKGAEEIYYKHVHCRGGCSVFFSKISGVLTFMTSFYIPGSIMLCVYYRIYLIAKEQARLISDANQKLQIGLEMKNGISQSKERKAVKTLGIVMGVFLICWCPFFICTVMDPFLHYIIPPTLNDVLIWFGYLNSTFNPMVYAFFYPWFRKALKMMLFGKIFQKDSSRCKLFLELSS
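System: CHO RD-HGA16 cells carrying human TAAR1 plus Gα16; Incubation: 17-24 h seeding, 75 min 37 °C dye, 30 min RT; Measured by: Fluo-8 fluorescence, 5 s baseline then 140 s kinetic read; Control set: DMSO and PEA EC100; Replication: single well for each compound.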
GPR7 antagonist = human neuropeptides B/W receptor 1 antagonism; GPR7-expressing cells, fluorescence antagonist assay; inhibition, % at 4.4 µM; 290,000 compounds, 1.1% hits; in the data active means inhibition above about 16%, passing the limit was not always enough;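 further: cells stimulated with the agonist NPW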
Target sequence (P48145 whole entry, looked up): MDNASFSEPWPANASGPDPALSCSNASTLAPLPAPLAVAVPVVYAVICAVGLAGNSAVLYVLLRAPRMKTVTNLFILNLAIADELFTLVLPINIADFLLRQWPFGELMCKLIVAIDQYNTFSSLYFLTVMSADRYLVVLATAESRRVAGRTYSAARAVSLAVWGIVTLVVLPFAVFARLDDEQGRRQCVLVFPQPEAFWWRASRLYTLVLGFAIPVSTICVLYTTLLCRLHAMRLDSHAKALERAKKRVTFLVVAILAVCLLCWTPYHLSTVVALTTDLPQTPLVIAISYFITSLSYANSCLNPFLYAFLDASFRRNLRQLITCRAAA
OX1R antag-1 = antagonists of human orexin 1 receptor. inhibition, % at 5 µM. 330,000 compounds, 0.43% hits. CHO/OX1R cells, Fluo-8 calcium fluorescence, orexin A;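 active means inhibition above its plate's threshold, mean inhibition of all tested compounds on the plate plus 3 SD, cut at about 37% in these data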
TAAR1 antagonist = antagonists of human TAAR1; CHO RD-HGA16 TAAR1, Fluo-8 calcium fluorescence, antagonist; AID 624466; 360,000 compounds, 1.5% hits; Q96RJ0; inhibition, % at 3 µM;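 active means inhibition above a per-plate cutoff, the mean inhibition of test compounds on that plate plus 3 SD, cut at about 49% in these data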
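System: CHO RD-HGA16 cells bearing hTAAR1. Reagent: EC80 β-phenethylamine stimulus. Schedule: seeding 17-24 h prior, 75-min 37 °C, 30-min RT dye loading. Signal: Fluo-8 intracellular calcium dye fluorescence, real-time kinetic reads. Read-out: % inhibition from peak post-agonist over basal fluorescence ratio. Benchmarks: vehicle wells and EC80 agonist wells. Replicates: n of 1.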
OX1R antag-2 = OX1R (human) antagonism; O43613; OX1R-expressing cells, FRET antagonist read-out; inhibition, % at 6.6 µM; 330,000 compounds, 1.8% hits; in the data active means inhibition mostly above about 38%, no sharp cut-off; inactive means mostly below about 40%
A number is an active result. Only some compounds are listed: those with a hit (about 4.6% of all), similar ones and a draw of the others.

`Cc1cc(C)c(S(=O)(=O)N2C[C@H]3CON(C)[C@H]3C[C@H]2c2ccc(-n3ccnc3)cc2)c(C)c1` gave TAAR1 ag inactive and TAAR1 antagonist inactive.
For CCc1ccc(NC(=O)C2CCCN(S(=O)(=O)c3ccc4c(c3)CC(C)N4C(C)=O)C2)cc1 (configuration not stated) the results were CHO parental Ca inactive, TAAR1 ag inactive, GPR7 antagonist inactive, OX1R antag-1 inactive, TAAR1 antagonist inactive and OX1R antag-2 inactive.
`CN(c1cccnc1)c1ccc(NC(=O)Cc2c[nH]c3ccccc23)cc1-c1ccc(C(C)(C)C)cc1` gave TAAR1 ag inactive and TAAR1 antagonist inactive.
`CC(NC(=O)COC(=O)c1cc([N+](=O)[O-])ccc1N1CCOCC1)c1ccc(F)cc1` (configuration not stated) gave CHO parental Ca inactive, TAAR1 ag inactive, OX1R antag-1 inactive, TAAR1 antagonist inactive and OX1R antag-2 39.
Cc1ccc(C(=O)Nc2nnc([C@H]3C[C@H](O)[C@@H](CO)O3)s2)cc1 was read as TAAR1 ag inactive and TAAR1 antagonist inactive.
For CCOc1cc(-c2nc3ccccn3c2NCC2CCCO2)ccc1O (configuration not stated) the results were CHO parental Ca inactive, TAAR1 ag inactive, GPR7 antagonist inactive, OX1R antag-1 inactive, TAAR1 antagonist 57 and OX1R antag-2 inactive.
`CC(=O)N1CCN(C(=O)c2ccc(S(=O)(=O)Nc3ccccc3F)cc2)CC1` gave CHO parental Ca inactive, TAAR1 ag inactive, OX1R antag-1 inactive, TAAR1 antagonist inactive and OX1R antag-2 inactive.
C=CCO[C@H]1CN(C(=O)OC)[C@@H](c2ccccc2Br)C[C@H]1OCC=C was read as TAAR1 ag inactive and TAAR1 antagonist inactive.
`O=C(N/N=C/c1ccc(Cl)c([N+](=O)[O-])c1)c1ccc2nc[nH]c2c1` gave CHO parental Ca inactive, TAAR1 ag inactive, GPR7 antagonist inactive, OX1R antag-1 inactive, TAAR1 antagonist inactive and OX1R antag-2 58.
CCOC(=O)c1ccc(NC(=O)c2nc[nH]c2C(=O)N(C)Cc2ccccc2)cc1 was read as CHO parental Ca inactive, TAAR1 ag inactive, OX1R antag-1 inactive, TAAR1 antagonist inactive and OX1R antag-2 57.
For CC1(C(=O)Nc2ccc3c(c2)OCO3)Cc2c(-c3cccc(C(F)(F)F)c3)ccnc2O1 (configuration not stated) the results were TAAR1 ag inactive and TAAR1 antagonist inactive.
O=C1CC(N2CCN(S(=O)(=O)c3cccc(C(F)(F)F)c3)CC2)C(=O)N1Cc1ccccc1 (configuration not stated) was read as CHO parental Ca inactive, TAAR1 ag inactive, GPR7 antagonist 25, OX1R antag-1 inactive, TAAR1 antagonist inactive and OX1R antag-2 inactive.
Screening COc1ccc(NC(=S)N(CCCN2CCCC2)Cc2cccn2Cc2ccc(Cl)cc2)cc1Cl returned CHO parental Ca inactive, TAAR1 ag 40, GPR7 antagonist 19, OX1R antag-1 inactive, TAAR1 antagonist inactive and OX1R antag-2 inactive.
`Cc1ccc(C)c2[nH]c(=O)c(C(c3nnnn3Cc3ccccc3)N3CCc4ccccc4C3)cc12` (configuration not stated) gave CHO parental Ca inactive, TAAR1 ag 49, GPR7 antagonist inactive, OX1R antag-1 inactive, TAAR1 antagonist inactive and OX1R antag-2 inactive.
Screening CCC(=O)NC(c1cccs1)c1cc(Cl)c2ccccc2c1O (configuration not stated) returned CHO parental Ca inactive, TAAR1 ag inactive, OX1R antag-1 inactive, TAAR1 antagonist inactive and OX1R antag-2 48.
`CC(NC(=O)Nc1ccc([N+](=O)[O-])cc1)C(c1cccs1)N1CCCC1` (configuration not stated) gave CHO parental Ca inactive, TAAR1 ag 48, GPR7 antagonist inactive, OX1R antag-1 inactive, TAAR1 antagonist inactive and OX1R antag-2 inactive.
Screening CCc1nc2c(OCc3ccc(OC(F)F)cc3)cccn2c1N(C)C(=O)c1ccco1 returned TAAR1 ag inactive and TAAR1 antagonist inactive.
Cc1ccc(F)cc1CNC(=O)c1cc(COc2ccc3ncccc3c2)on1 was read as CHO parental Ca 32.2, TAAR1 ag inactive, GPR7 antagonist inactive, OX1R antag-1 inactive, TAAR1 antagonist inactive and OX1R antag-2 inactive.
Screening Cc1[nH]c2ccccc2c1C(=O)c1cc(Cc2ccccc2)sc1N returned TAAR1 ag inactive and TAAR1 antagonist inactive.
Screening COc1ccc(NC(=O)Nc2ccc3c(c2)N(C)C(=O)CS3)cc1Cl returned CHO parental Ca 31.4, TAAR1 ag inactive, GPR7 antagonist inactive, OX1R antag-1 inactive, TAAR1 antagonist 63.0 and OX1R antag-2 inactive.
COc1ccc(-c2[nH]nc3nc(N4CCN(C(=O)c5ccoc5)CC4)cc(C(F)(F)F)c23)cc1 was read as TAAR1 ag inactive and TAAR1 antagonist 49.
O=C(Cc1cn(Cc2ccccc2)c2ccccc12)Nc1ccc(Oc2cccnc2)cc1 was read as TAAR1 ag inactive and TAAR1 antagonist inactive.
Screening COCCN1CCN(C(=O)c2ccc3c(c2)S(=O)(=O)c2ccccc2C3=O)CC1 returned CHO parental Ca inactive, TAAR1 ag inactive, OX1R antag-1 inactive, TAAR1 antagonist inactive and OX1R antag-2 66.
`CCOc1ccc(NC(=O)CCN2C(=O)C3CCCCC3C2=O)cc1OCC` (configuration not stated) gave CHO parental Ca inactive, TAAR1 ag inactive, OX1R antag-1 inactive, TAAR1 antagonist inactive and OX1R antag-2 inactive.
For O=C1C(Cl)=C(NCCN2CCOCC2)C(=O)c2ccccc21 the results were CHO parental Ca inactive, TAAR1 ag inactive, GPR7 antagonist inactive, OX1R antag-1 inactive, TAAR1 antagonist inactive and OX1R antag-2 61.
For O=C(Cc1ccc(Cl)cc1)NCCS(=O)(=O)N1CCN(c2ccccc2F)CC1 the results were CHO parental Ca inactive, TAAR1 ag inactive, OX1R antag-1 inactive, TAAR1 antagonist inactive and OX1R antag-2 inactive.
`CC(C)(C)S(=O)N1Cc2cc(C(=O)NCCCN3CCOCC3)nc(-c3cccc(-c4cc5ccccc5o4)c3)c2[C@@H]1CCO` (some centres not stated) gave TAAR1 ag inactive and TAAR1 antagonist 55.
Screening Cc1ccc(S(=O)(=O)N2CC(CO)=CCC2c2ccccc2)cc1 (configuration not stated) returned TAAR1 ag inactive and TAAR1 antagonist inactive.
Screening Cn1cc(-c2csc(C(O)(c3ccccc3)C(F)(F)F)n2)cn1 (configuration not stated) returned TAAR1 ag inactive and TAAR1 antagonist inactive.

Bioassay records from PubChem BioAssay.
